The values below come from ChEMBL document CHEMBL1155425, “Synthesis and antitumor activity of 1-mesityl-3-(2-naphthoylmethano)-1H-imidazolium bromide” (Bioorg Med Chem Lett, 2010).

Molecules are shown by their SMILES.

One data set deals with Mus musculus. Description: Acute toxicity in human A549 cells xenografted mouse at 10 to 80 mg/kg. Conditions: in vivo. The data set is classed as organism-based. On the set-up: dose 10-80 mg/kg.
Data set [1] can be described thus: Selectivity ratio of IC50 for human A549 cells to IC50 for human Raji cells. The data set is classed as functional.
Data set [2] is described as follows: Selectivity ratio of IC50 for human A549 cells to IC50 for human Hep2 cells. The data set is classed as functional.
Data set [3] has as its system A549. Description: Antitumor activity against human A549 cells xenografted in nude mouse assessed as increase in tumor volume at 4 mg/kg, ip administered every 2 days for 19 days measured on day 19 postimplantation relative to tumor volume on day of implantation. The data set is classed as functional. As to conditions: route intraperitoneal. In outline:
(§1)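 Nude mice implanted s.c. in right flank with A549 cells (2 × 10⁷ cells/mL) on day 0. Treatment began at mean tumor ~100 mm³ (day 1). Compound in 0.5% CMC-Na given ip every 2 days for 19 days, 0.2 mL per 20 g body weight; cisplatin 1 mg/kg as reference. Caliper volume (W² × L)/2, expressed as RTV = TVn/TV₁.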
(In xenograft studies the graft and the host belong to different species.)

The test system of data set [4] is K562. Nature of the data set: Cytotoxicity in human K562 cells after 48 hrs by MTT assay. The data set is classed as functional, cell-based. Conditions: K562, 48 h. In outline:
(§2)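 Cells grown at 37 °C, 5% CO₂, in RPMI 1640 with 10% fetal serum. Exposed 48 h to compound at 0.1–100 µg/mL. Viability by MTT, absorbance at 570 nm. IC50 is the concentration giving 50% reduction in absorbance versus untreated cells; triplicate tests.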
A general note: Tetrazolium assays rely on reduction of a dye to a coloured formazan, in cell work by metabolically active cells.

The test system of a further data set is SMMC-7721. Description: Cytotoxicity in human SMMC7721 cells after 48 hrs by MTT assay. The data set is classed as functional, cell-based. As to conditions: SMMC-7721, 48 h. The gist of the method: as §2
The next data set relates to EJ. Description: Cytotoxicity in human EJ cells after 48 hrs by MTT assay. The data set is classed as functional, cell-based. The gist of the method: as §2
The test system of a further data set is HEp-2. Nature of the data set: Cytotoxicity in human Hep2 cells after 48 hrs by MTT assay. The data set is classed as functional, cell-based. As to conditions: HEp-2, 48 h. In outline: as §2
Data set [5] deals with A549. Nature of the data set: Cytotoxicity in human A549 cells after 48 hrs by MTT assay. The data set is classed as functional, cell-based. Conditions: A549, 48 h. In outline:
as §2

The test system of a further data set is HepG2. Description: Cytotoxicity in human HepG2 cells after 48 hrs by MTT assay. The data set is classed as functional, cell-based. As to conditions: HepG2, 48 h. In outline:
as §2

A further data set has as its system Raji. Description: Cytotoxicity in human Raji cells after 48 hrs by MTT assay. The data set is classed as functional, cell-based. The gist of the method:
as §2

Data set [6] concerns K562. Nature of the data set: Induction of apoptosis in human K562 cells at 2 ug/ml after 24 hrs by Annexin-V-FITC/PI double labelled cytometry. The data set is classed as functional. The gist of the method: (§3)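 K562 cells (1 × 10⁶/mL) treated 24 h, then resuspended in binding buffer. Stained with Annexin V-FITC and PI for 15 min at room temperature in the dark, diluted in binding buffer, analyzed by flow cytometry. Apoptosis rate given as mean ± S.D. of at least three independent experiments.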

Data set [7] deals with K562. Nature of the data set: Induction of apoptosis in human K562 cells at 10 ug/ml after 24 hrs by Annexin-V-FITC/PI double labelled cytometry. The data set is classed as functional. The gist of the method: as §3
Data set [8] relates to K562. Description: Cell cycle arrest in human K562 cells assessed as accumulation at G1 phase at 2 ug/ml after 24 hrs by flow cytometry. The data set is classed as functional. In outline:
(§4)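 K562 cells, synchronized, treated 24 h. Trypsinized, washed in PBS, fixed overnight in ice-cold 70% EtOH. Treated with RNase A 100 µg/mL at 37 °C for 30 min, then stained with propidium iodide (final 50 µg/mL). 20,000 cells analyzed by flow cytometry for DNA content; phase percentages representative of three independent experiments.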

In data set [9] the test system is K562. Description: Cell cycle arrest in human K562 cells assessed as accumulation at S phase at 2 ug/ml after 24 hrs by flow cytometry. The data set is classed as functional. The gist of the method:
as §4
For orientation: Flow cytometry measures light scatter and fluorescence of single cells or particles in a stream.

Data set [10] concerns K562. Nature of the data set: Cell cycle arrest in human K562 cells assessed as accumulation at G2/M phase at 2 ug/ml after 24 hrs by flow cytometry. The data set is classed as functional. In outline:
as §4

Data set [11] concerns K562. Nature of the data set: Cell cycle arrest in human K562 cells assessed as accumulation at G1 phase at 10 ug/ml after 24 hrs by flow cytometry. The data set is classed as functional. The gist of the method: as §4
In data set [12] the test system is K562. Nature of the data set: Cell cycle arrest in human K562 cells assessed as accumulation at S phase at 10 ug/ml after 24 hrs by flow cytometry. The data set is classed as functional. In outline: as §4
For data set [13], the system named is K562. Nature of the data set: Cell cycle arrest in human K562 cells assessed as accumulation at G2/M phase at 10 ug/ml after 24 hrs by flow cytometry. The data set is classed as functional. The gist of the method:
as §4

Data set [14] deals with A549. Description: Antitumor activity against human A549 cells xenografted in nude mouse assessed as increase in tumor volume at 8 mg/kg, ip administered every 2 days for 19 days measured on day 19 postimplantation relative to tumor volume on day of implantation. The data set is classed as functional. As to conditions: route intraperitoneal. In outline:
as §1

For orientation: IC50 means the concentration needed to halve the response being measured. A higher IC50 goes with weaker potency in that assay. On to `Cc1cc(C)c(-n2cc[n+](CC(=O)c3ccc4ccccc4c3)c2)c(C)c1.[Br-]`, for which the Activity result in the data set on Mus musculus is listed as “Non-toxic”; with K562 [6], 8.1%; with K562 [7] it was 15.5%; in the data set with K562 [8] it was 40%; in the data set with K562 [9], 45%; with K562 [10], 16%. The Activity in the data set on K562 [11] is given as 56%; in the data set with K562 [12], 26%; in the data set on K562 [13], 19%. Moreover, the “Ratio IC50” value in [1] and in [2] was 8 in each case. The “fold change (FC)” value was 5.3 in the data set with A549 [3] and 3.1 with A549 [14]. Also, the IC50 stood at 1.7 µg/mL in the data set with K562 [4]; 1.8 µg/mL with SMMC-7721; 1.2 µg/mL with EJ; 0.3 µg/mL in the data set with HEp-2; 5 µg/mL in the data set with A549 [5]; 2.2 µg/mL with HepG2. For the same molecule, the IC50 in the data set with Raji stood at 0.7 µg/mL.
